Assay outcomes as filed in PubChem.
In the library only some 4.1% were active in any assay of this set; here they are far more common.
RGS4 pot: RGS4 potentiation or activation | HEK293 M3R/inducible RGS4, carbachol calcium flux Fluo4; active compounds read low | B-score at 10 µM | actives 0.92% (n = 310,000) | AID 463111;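 active means B-score of the integrated calcium signal more than 4 SD below the library mean, with starting fluorescence not abnormally high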;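 further: negative B-score means reduced calcium response which marks RGS4 activation or potentiation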
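System – HEK293 FlpIn-TREx cells, stable M3R, doxycycline-inducible RGS4 · Reagent – ECmax carbachol challenge · Times – compound preincubation 20 min at room temperature before agonist · Technique – Fluo4 fluorescence kinetic imaging of calcium · Measure – B score of integrated Fluo4 ratio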
MrgX1 antagonist: blocks BAM8-22 activation of human MrgX1 receptor; Q96LB2; AID 588676; B-score at 10 µM; MRGX1-HEK293 calcium flux, Fluo-4, BAM8-22 antagonism; active compounds read low; actives 1.3% (n = 310,000);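 active means calcium-response B-score plate-corrected more than 3 library SD below zero, starting fluorescence within 5 deviations, no agonist response on first addition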;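 further: peak minus trough fluorescence over baseline after final BAM8-22 challenge near maximal dose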
Target sequence (Q96LB2 whole entry, looked up): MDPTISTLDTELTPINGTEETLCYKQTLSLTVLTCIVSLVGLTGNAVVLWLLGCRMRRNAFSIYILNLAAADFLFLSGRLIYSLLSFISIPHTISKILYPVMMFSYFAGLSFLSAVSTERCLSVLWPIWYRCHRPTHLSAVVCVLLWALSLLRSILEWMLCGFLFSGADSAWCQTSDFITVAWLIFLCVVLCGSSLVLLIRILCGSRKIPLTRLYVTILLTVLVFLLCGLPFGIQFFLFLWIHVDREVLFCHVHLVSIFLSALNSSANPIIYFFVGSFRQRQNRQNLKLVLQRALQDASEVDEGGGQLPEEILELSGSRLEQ
MrgX1 agonist: agonists of human MrgX1 receptor | Q96LB2 | MrgX1-HEK293 cells, Fluo-4 calcium fluorescence, agonist mode; active compounds read high | B-score at 10 µM | actives 0.44% (n = 310,000);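 active means calcium response B-score plate-corrected fluorescence ratio at least 3 library SD, with starting fluorescence B-score inside 5 SD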
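times = overnight plating, then 30 min 37 °C plus 30 min room-temperature dye loading | assay system = stable human MrgX1 HEK293 cell line | input = fifteen thousand cells per well | signal = kinetic calcium dye fluorescence, Fluo-4 NW | dosing = compound delivered in addition one of three | read-out = B-scored fluorescence response ratio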
MrgX1 allo act: human MrgX1 positive allosteric modulation, primary screen; B-score at 10 µM; AID 588675; MrgX1-HEK293, Fluo-4 calcium flux, FDSS; active compounds read high; actives 0.63% (n = 310,000); Q96LB2;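 active means plate-corrected calcium response at least 3 library SD above typical, normal starting fluorescence, not activating the receptor alone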;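 further: compound read alongside a low EC10 to EC30 dose of BAM8-22 agonist; peak minus trough fluorescence over baseline measured at the second addition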
Kir21 inh: inhibitors of mouse Kir2.1 inward-rectifier potassium channel | HEK293-Kir2.1, FluxOR thallium flux fluorescence; active compounds read low | B-score at 10 µM | actives 0.85% (n = 310,000);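 active means fluorescence ratio B-score at or below minus 3 SD of library scores, with starting-brightness B-score within 2 SD, cut at about -4.2 in these data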;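 further: channel flux triggered by added potassium and thallium sulfate stimulus; B-score of peak minus minimum fluorescence over baseline after thallium stimulus; more negative B-score means stronger Kir2.1 block with less thallium influx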
RGS4 inh: inhibitors of human RGS4. HEK293 M3R/RGS4 inducible, Fluo-4 calcium flux; active compounds read high; triggered by carbachol at its EC20. B-score at 10 µM. actives 0.45% (n = 310,000). AID 463165;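 active means B-score, a plate-corrected calcium signal, over three deviations above library mean, with baseline fluorescence within five deviations of library mean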;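 further: RGS4 expression induced by doxycycline in cells with stable M3 receptor; B-score is computed from the integrated fluorescence ratio over baseline after carbachol; higher B-score means a larger calcium signal and so more RGS4 inhibition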
Target sequence (P49798 whole entry, looked up): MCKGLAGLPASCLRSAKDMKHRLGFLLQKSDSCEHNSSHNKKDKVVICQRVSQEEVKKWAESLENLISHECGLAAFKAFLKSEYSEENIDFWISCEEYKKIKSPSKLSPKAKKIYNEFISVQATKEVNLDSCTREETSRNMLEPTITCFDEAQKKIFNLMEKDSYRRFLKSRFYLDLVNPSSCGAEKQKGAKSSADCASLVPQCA
Numbers without * were called inactive.

For CCn1c(COc2ccc(C(C)C)cc2)nnc1SCC(=O)Nc1nccs1 the results were RGS4 pot inactive, MrgX1 antagonist -7.6*, MrgX1 agonist inactive, MrgX1 allo act inactive, Kir21 inh 0.99 and RGS4 inh inactive.
c1cncc(CNc2nc(-c3cccnc3)nc3ccccc23)c1 was read as RGS4 pot inactive, MrgX1 antagonist inactive, MrgX1 agonist inactive, MrgX1 allo act inactive, Kir21 inh -1.3 and RGS4 inh inactive.
Screening CC1CCN(c2c(NCC3CCC(C(=O)NCCc4ccc(Cl)cc4)CC3)c(=O)c2=O)CC1 (centres undefined) returned RGS4 pot inactive, MrgX1 antagonist inactive, MrgX1 agonist inactive, MrgX1 allo act inactive, Kir21 inh -0.46 and RGS4 inh inactive.
`CC(SC#N)C(=O)C12CC3CC(CC(C3)C1)C2` (centres undefined) gave RGS4 pot inactive, MrgX1 antagonist -5.1*, MrgX1 agonist inactive, MrgX1 allo act inactive, Kir21 inh -0.16 and RGS4 inh inactive.
Cc1cc(Br)ccc1N=C1C(=O)Nc2ccccc21 was read as RGS4 pot inactive, MrgX1 antagonist inactive, MrgX1 agonist inactive, MrgX1 allo act inactive, Kir21 inh -0.08 and RGS4 inh inactive.
Screening Cc1ccc(C)c(N2CCN(CCCNC(=O)Cn3cccc3C(=O)c3ccccc3C)CC2)c1 returned RGS4 pot inactive, MrgX1 antagonist inactive, MrgX1 agonist inactive, MrgX1 allo act inactive, Kir21 inh -7.4* and RGS4 inh inactive.
Cc1ccc(OC(F)F)c(NC(=O)Nc2cccc(C(F)(F)F)c2)c1 was read as RGS4 pot inactive, MrgX1 antagonist inactive, MrgX1 agonist inactive, MrgX1 allo act inactive, Kir21 inh -1.6 and RGS4 inh inactive.
Screening Cc1cc(-c2c(C)[nH]n(-c3ccc(Cl)cc3)c2=O)n(-c2ccccc2)n1 returned RGS4 pot inactive, MrgX1 antagonist inactive, MrgX1 agonist inactive, MrgX1 allo act inactive, Kir21 inh 0.39 and RGS4 inh inactive.
For CC1=C(C)/C(=N\OS(=O)(=O)c2ccc(C)cc2)C=CC1=O the results were MrgX1 antagonist -5.2*, MrgX1 agonist inactive and MrgX1 allo act inactive.
For Cc1c(O)ccc(/C=N/Nc2nc(-c3cccnc3)nc3ccccc23)c1O the results were RGS4 pot -8.1*, MrgX1 antagonist inactive, MrgX1 agonist inactive, MrgX1 allo act inactive, Kir21 inh -1.1 and RGS4 inh inactive.
Screening COc1ccc(CN2CCOCC2)cc1OC returned RGS4 pot inactive, MrgX1 antagonist inactive, MrgX1 agonist inactive, MrgX1 allo act inactive, Kir21 inh 0.02 and RGS4 inh inactive.
NC[C@H](O)c1ccc(O)c(O)c1 was read as MrgX1 antagonist inactive, MrgX1 agonist 39* and MrgX1 allo act inactive.
COc1ccccc1/C=C(/C(=O)OCC(=O)NCc1ccccc1)c1ccccc1 was read as RGS4 pot inactive, MrgX1 antagonist -5.5*, MrgX1 agonist inactive, MrgX1 allo act inactive, Kir21 inh 0.13 and RGS4 inh inactive.
Screening CN(C)c1ccc(CNCCC(Cc2ccccc2)c2ccco2)cc1 (centres undefined) returned RGS4 pot inactive, MrgX1 antagonist inactive, MrgX1 agonist inactive, MrgX1 allo act inactive, Kir21 inh -4.7* and RGS4 inh inactive.
COc1ccc(C)cc1Nc1nc(N)c2ccccc2n1 was read as RGS4 pot inactive, MrgX1 antagonist inactive, MrgX1 agonist inactive, MrgX1 allo act inactive, Kir21 inh -4.9* and RGS4 inh inactive.
For COc1ccc2cc(-c3[nH]ncc3CN3CCCCO3)ccc2c1 the results were RGS4 pot inactive, MrgX1 antagonist inactive, MrgX1 agonist 35*, MrgX1 allo act inactive, Kir21 inh -1.9 and RGS4 inh inactive.
COc1ccc(NC(=S)N2CCN(S(C)(=O)=O)CC2)cc1OC was read as RGS4 pot inactive, MrgX1 antagonist inactive, MrgX1 agonist inactive, MrgX1 allo act inactive, Kir21 inh -0.83 and RGS4 inh inactive.
Screening Cc1cccc(NC(=O)CSc2c3c(nc4ccccc24)CCC3)n1 returned RGS4 pot inactive, MrgX1 antagonist inactive, MrgX1 agonist inactive, MrgX1 allo act inactive, Kir21 inh -2 and RGS4 inh inactive.
Cc1ccc(C(=O)N2CCN(c3ncc(C(F)(F)F)cc3Cl)CC2)s1 was read as RGS4 pot inactive, MrgX1 antagonist inactive, MrgX1 agonist inactive, MrgX1 allo act inactive, Kir21 inh 0.22 and RGS4 inh inactive.
COc1ccc2[nH]c3c(c2c1)CCN1C(=O)N([C@@H](C)C(=O)NCCc2ccc(F)cc2)C(=O)[C@]31C was read as RGS4 pot inactive, MrgX1 antagonist inactive, MrgX1 agonist inactive, MrgX1 allo act inactive, Kir21 inh -1 and RGS4 inh inactive.
Screening CCOc1cc(CNCc2ccncc2)cc(Br)c1OCc1ccccc1F returned RGS4 pot inactive, MrgX1 antagonist inactive, MrgX1 agonist inactive, MrgX1 allo act inactive, Kir21 inh -8* and RGS4 inh inactive.
For COC(=O)CCN(C(=O)c1cccc(OC(C)=O)c1)c1ccccn1 the results were RGS4 pot inactive, MrgX1 antagonist inactive, MrgX1 agonist inactive, MrgX1 allo act inactive, Kir21 inh 1.1 and RGS4 inh inactive.
CCCOc1ccc(C(C(=O)OCCN(CC)CC)c2ccccc2)cc1 (centres undefined) was read as RGS4 pot -7.4*, MrgX1 antagonist -4.6*, MrgX1 agonist inactive, MrgX1 allo act inactive, Kir21 inh -0.79 and RGS4 inh inactive.
C=CCN1C(=O)CSc2ccc(C(=O)NC(C)c3ccccc3)cc21 (centres undefined) was read as RGS4 pot inactive, MrgX1 antagonist inactive, MrgX1 agonist inactive, MrgX1 allo act inactive, Kir21 inh -1.6 and RGS4 inh inactive.
`Cc1ccccc1N=C1NC(=O)/C(=C/c2cccn2C)S1` gave RGS4 pot inactive, MrgX1 antagonist inactive, MrgX1 agonist inactive, MrgX1 allo act inactive, Kir21 inh -2.9 and RGS4 inh inactive.
Screening Cc1ccc(CSCCNS(=O)(=O)c2ccc([N+](=O)[O-])cc2)cc1 returned RGS4 pot inactive, MrgX1 antagonist inactive, MrgX1 agonist inactive, MrgX1 allo act inactive, Kir21 inh -4.4* and RGS4 inh inactive.
C#CCOCCOCCOCCNc1nc(N2CCN(C(=O)CCCCCCCCCCNC(=O)[C@H]([C@@H](C)CC)n3cc(CCCCCN)nn3)CC2)nc(N2CCN(C(=O)CCCCCCCCCCNC(=O)[C@H](CCCCN)n3cc(CCCC(=O)O)nn3)CC2)n1 was read as MrgX1 antagonist inactive, MrgX1 agonist inactive and MrgX1 allo act inactive.
